In the library only some 3% were active in any assay of this set; here they are far more common.
5HT1a antag: human 5-HT1a receptor antagonists, primary screen, cell-based, CHO, Ga15 NFAT-bla reporter; 5-hydroxytryptamine receptor 1A (Homo sapiens), P08908; CHO 5-HT1a Ga15 NFAT-bla reporter, antagonist mode; inhibition, % at 10 µM; 0.68% of 62,000 active; AID 612, 2007;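 active = inhibition above the mean of all tested compounds plus 3 SD, cut at about 43% in these data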;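 also: receptor stimulated by 5-CT agonist at 100 nM near EC80; beta-lactamase reporter measured by ratiometric fluorescence of a cleavable substrate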
S1P3 ag: human S1P3 receptor agonists, primary screen, cell-based, primary and confirmation, NFAT-BLA reporter; activation, % at 4.5 µM; 0.1% of 60,000 active; Sphingosine 1-phosphate receptor 3 (Homo sapiens), Q99500; S1P3 NFAT-BLA reporter cells, agonism, FRET ratio; relative to 1 µM S1P, basal subtracted; AID 373, 2006;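 active = activation above the screen-wide mean plus 3 SD, cut at about 4.5% in these data, passing the limit was not always enough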
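Assay system: stable CHO line with human S1P3, Gα16, NFAT-BLA reporter; Detection: FRET β-lactamase substrate fluorescence, excitation 405 nm, 460/535 nm emission ratio, background-subtracted; Read-out: percent activation versus median 1 µM S1P response, basal-subtracted, per plate; Incubation: cells plated overnight, compound 4 h 37 °C, substrate 2 h RT.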
HTR1A agonist: human 5-HT1a receptor agonists, primary screen, cell-based, CHO, Ga15 NFAT-bla reporter; 5-hydroxytryptamine receptor 1A (Homo sapiens), P08908; CHO 5-HT1a Ga15 NFAT-bla reporter, FRET ratio; 0% basal, 100% maximal reference agonist; activation, % at 10 µM; 0.56% of 65,000 active; AID 567, 2006;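 active = activation above the screen-wide mean activation plus 3 SD, cut at about 19% in these data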;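 also: 0% = DMSO wells and 100% = 5-CT at EC100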
S1P1 ag pot: S1P1 agonists and agonism potentiators, primary screen, cell-based, primary and confirmation screens, CRE-bla reporter | Sphingosine 1-phosphate receptor 1 (Homo sapiens), P21453 | S1P1 CRE-bla cells, forskolin, beta-lactamase FRET, potentiator mode; S1P1 agonist co-added at EC20, 2 nM; 100% = saturating reference agonist, 0% = basal | 0.57% of 56,000 active | AID 449, 2006 | activation, % at 9.5 µM;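 active = activation above a cutoff set at the mean activation of all tested compounds plus 3 SD, cut at about 54% in these data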;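 also: forskolin at 4 µM as EC80 and the EC20 agonist is SEW2871; 100% = SEW2871 at its EC100 plus forskolin at EC80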
Target sequence (P21453 whole entry, looked up): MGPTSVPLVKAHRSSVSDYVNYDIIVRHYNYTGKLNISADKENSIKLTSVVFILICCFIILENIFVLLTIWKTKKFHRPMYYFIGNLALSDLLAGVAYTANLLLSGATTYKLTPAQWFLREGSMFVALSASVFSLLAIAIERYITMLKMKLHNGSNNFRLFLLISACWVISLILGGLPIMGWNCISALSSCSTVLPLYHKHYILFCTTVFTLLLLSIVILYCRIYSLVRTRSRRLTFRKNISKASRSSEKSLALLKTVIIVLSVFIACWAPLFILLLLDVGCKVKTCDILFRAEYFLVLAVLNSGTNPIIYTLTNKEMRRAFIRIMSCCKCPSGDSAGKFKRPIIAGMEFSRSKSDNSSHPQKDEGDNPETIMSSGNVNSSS
5HT1E ag: 5-HT1E receptor agonists, primary screen, cell-based, HTS; activation, % at 6 µM; 0.69% of 65,000 active; CHO 5-HT1E Ga15 NFAT-bla reporter, FRET; 0% DMSO wells, 100% control agonist wells; AID 574, 2007; 5-hydroxytryptamine receptor 1E (Homo sapiens), P28566;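 active = activation above a set limit, the screen-wide mean activation plus 3 SD, cut at about 8.5% in these data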;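 also: 100% = positive control agonist at 1 µM giving full maximal response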
HTR1E antagonist: 5-HT1E receptor antagonists, primary screen, cell-based, HTS. inhibition, % at 6 µM. CHO 5-HT1E Ga15 NFAT-bla reporter, FRET, antagonist. AID 571, 2007. 5-hydroxytryptamine receptor 1E (Homo sapiens), P28566. 0.99% of 65,000 active;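 active = inhibition above a set limit, the mean inhibition across every tested compound plus 3 SD, cut at about 29% in these data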;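 also: signal is the 460 over 535 nm emission ratio of beta-lactamase substrate; 0% = agonist plus DMSO wells and 100% = wells without agonist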
* hit, by the source's call; . = no result shown.

SMILES	5HT1a antag	S1P3 ag	HTR1A agonist	S1P1 ag pot	5HT1E ag	HTR1E antagonist
OC(COCc1ccccc1)CN1CCN(c2ccccc2F)CC1 (configuration not stated)	22	-1	2	-15	1	6
O=C(Nc1cccc(Cl)c1)N1CCN(c2ncccn2)CC1	-7	0	-2	-1	-2	-5
COc1ccc(-c2nn(C)c(=O)c3ccccc23)cc1NC(=O)Cn1nc(C)c2ccccc2c1=O	16	0	0	11	1	38*
N#Cc1nc(-c2ccccc2Cl)oc1N1CCCCC1	.	-4	-1	-15	0	33*
COc1ccccc1C(=O)NCCCN1CCCC1=O	-4	0	1	-3	0	3
COc1cccc(Cn2c(N)c(C#N)c3nc4ccccc4nc32)c1OC	-11	2	8	-54	4	33*
COc1ccc(-c2nnc(SCC(=O)NC(=O)NCc3ccco3)o2)cc1	0	.	-2	.	1	-2
Cc1cc(C)cc(-c2nc(-c3ccncc3)no2)c1	-4	-1	-2	105*	0	-7
COc1ccccc1N1CCN(C(=O)CSc2nc(-c3ccccc3)cc(=O)[nH]2)CC1	-2	0	9	3	15*	-11
c1ccc(CNc2ncnc3ccccc23)cc1	19	-2	-1	106*	0	9
CC(=O)Nc1nc2n(n1)C(c1ccccc1)C=C(c1ccccc1)N2 (configuration not stated)	30	-2	-2	.	-1	34*
CCCOc1ccccc1C1C(C(=O)OC)=CN(C(C)C)C=C1C(=O)OC	-8	2	13	-86	8	3
COc1ccc(OCCCC(=O)Nc2ccc3c(c2)OCCO3)cc1	16	-2	-2	-13	-1	5
CCOc1ccc(-c2nc(CSCC(=O)NCc3ccco3)c(C)o2)cc1	16	-1	-1	9	1	-2
CCOCCCNC(=O)C(NC(=O)c1ccc(=O)[nH]c1)c1ccccc1 (configuration not stated)	-10	.	1	.	1	-4
COc1ccc(C2=Nn3c(nnc3-c3ccccc3)SC2)cc1OC	.	4	3	-53	1	49*
Clc1ccc(-n2nnnc2Sc2ncnc3sccc23)cc1	69*	1	-2	82*	0	82*
COc1cccc(C(=O)Nc2ccc(C(=O)O)cc2)c1	2	0	-2	-17	0	5
O=C(CCn1c(=O)oc2ccccc21)N1CCc2ccccc21	-12	1	0	-12	0	4
CCCn1c(C)cc(C(=O)COc2ncnc3sccc23)c1C	-2	0	-3	-21	0	-10
CCOc1c(C)cc2[nH]c(CCC(=O)O)nc2c1C	.	-5	0	1	-1	5
COC(=O)C1=CN(C)C=C(C(=O)OC)C1c1ccccc1Cl	-28	4	19*	.	6	1
